Experimental data taken from ChEMBL document CHEMBL1130136, “Novel biological response modifiers: phthalimides with tumor necrosis factor-alpha production-regulating activity” (J Med Chem, 1997).
Values after ≈ are worked out from the molar mass of the structure shown.

Assays:
WI-38 [1] = assay: In vitro cytotoxicity against human embryonic lung fibroblast WI-38 cells.; type: functional, cell-based
Outline: (§1)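 WI-38 human embryonic lung fibroblasts (5 × 10³ cells/well) in RPMI1640 + 10% FCS were exposed to graded concentrations of compound for 48 h at 37 °C. Viability was read by WST-1 with 1-methoxy PMS (2 h, 37 °C; absorbance at 450 nm). IC50 was reported in μg/mL, with the μM equivalent in parentheses.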

HL-60 [2] = assay: Tumor necrosis factor-alpha production in human leukemia cell line (HL-60) stimulated with 10 nM 12-O-tetradecanoylphorbol 13-acetate (TPA) at 30 uMolar.; type: functional
Outline: (§2)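 HL-60 cells at 5 × 10⁵/mL in RPMI1640 + 10% FBS were co-treated with 30 μM test compound and either 10 nM TPA or 50 nM OA for 16 h at 37 °C. Culture-medium TNF-α was measured by ELISA and expressed as % of inducer-alone control. Cell counts were taken at harvest. Assays were run in duplicate or triplicate (mean taken), at least three times.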

HL-60 [3] = assay: Tumor necrosis factor-alpha production in human leukemia cell line (HL-60) stimulated with 50 nM okadaic acid (OA), at 30 uMolar.; type: functional; outline: as §2
WI-38 [4] = assay: The cytotoxicity of the compounds assessed using human embryonic lung fibroblast WI-38 cells at (2.6 micro M).; type: functional, cell-based; outline: as §1
HL-60 [5] = assay: Amount of tumor necrosis factor-alpha produced by human leukemia cell line (HL-60) stimulated with 10 nM12-O-tetradecanoylphorbol 13-acetate (TPA) at 0.3 uM, measured by ELISA; type: functional
Outline: (§3)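 HL-60 cells (2.5 × 10⁵ in 0.5 mL, i.e. 5 × 10⁵/mL), growing exponentially in RPMI1640 + 10% FBS, were exposed to 10 nM TPA or 50 nM OA together with 0.3 μM test compound for 16 h at 37 °C. Secreted TNF-α was quantified by ELISA and expressed as % of inducer-alone production. Each run was done in duplicate or triplicate (mean taken) and repeated at least three times.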

HL-60 [6] = assay: Inhibition of 50 nM okadaic acid induced tumor necrosis factor-alpha production in human leukemia cell line (HL-60) by 0.3 uM.; type: functional; outline: as §3
WI-38 [7] = assay: The cytotoxicity of the compounds assessed using human embryonic lung fibroblast WI-38 cells at (99 micro M); type: functional, cell-based; outline: as §1
WI-38 [8] = assay: The cytotoxicity of the compounds assessed using human embryonic lung fibroblast WI-38 cells at (121 micro M); type: functional, cell-based; outline: as §1
WI-38 [9] = assay: The cytotoxicity of the compounds assessed using human embryonic lung fibroblast WI-38 cells at (8 micro M); type: functional, cell-based; outline: as §1
WI-38 [10] = assay: The cytotoxicity of the compounds assessed using human embryonic lung fibroblast WI-38 cells at (25 micro M); type: functional, cell-based; outline: as §1
WI-38 [11] = assay: The cytotoxicity of the compounds assessed using human embryonic lung fibroblast WI-38 cells at (95 micro M); type: functional, cell-based; outline: as §1
WI-38 [12] = assay: The cytotoxicity of the compounds assessed using human embryonic lung fibroblast WI-38 cells at (53 micro M); type: functional, cell-based; outline: as §1

Question: With `COc1ccccc1N1C(=O)c2ccccc2C1=O` as the compound, how does the IC50 (WI-38 [1]) read?
Answer: > 100 µg/mL

Question: What about the “Amount of TNF-alpha” value (HL-60 [2]) of the same compound?
Answer: 95%

Question: And the “Amount of TNF-alpha” value (HL-60 [3])?
Answer: 21%

Question: What does the source list for `CC(C)c1ccc(N2C(=O)c3ccccc3C2=O)cc1`?
Answer: IC50 (WI-38 [1]): > 100 µg/mL; Amount of TNF-alpha (HL-60 [2]): 139%; Amount of TNF-alpha (HL-60 [3]): 33%

Question: How did the IC50 (WI-38 [4]) turn out when `O=C1c2c(F)c(F)c(F)c(F)c2C(=O)N1C1Cc2ccccc2C1` was run?
Answer: 0.9 µg/mL (≈ 2.68 µM)

Question: What about the “Amount of TNF-alpha” value (HL-60 [5]) of the same compound?
Answer: 104%

Question: What about the “Amount of TNF-alpha” value (HL-60 [6]) of the same compound?
Answer: 43%

Question: For `CCc1cccc(C)c1N1C(=O)c2ccccc2C1=O`, which “Amount of TNF-alpha” value (HL-60 [2]) is on record?
Answer: 188%

Question: And the “Amount of TNF-alpha” value (HL-60 [3])?
Answer: 82%

Question: And the IC50 (WI-38 [7])?
Answer: 26.2 µg/mL (≈ 98.8 µM)

Question: Which results are given for `CC(=O)Nc1ccc([C@@H](C)N2C(=O)c3c(F)c(F)c(F)c(F)c3C2=O)cc1`?
Answer: Amount of TNF-alpha (HL-60 [5]): 220%; Amount of TNF-alpha (HL-60 [6]): 55%

Question: Which results are given for `CC(C)c1cccc(C(C)C)c1N1C(=O)c2ccc([N+](=O)[O-])cc2C1=O`?
Answer: Amount of TNF-alpha (HL-60 [2]): 683%; IC50 (WI-38 [8]): 42.7 µg/mL (≈ 121 µM); Amount of TNF-alpha (HL-60 [3]): 54%

Question: How did the IC50 (WI-38 [1]) turn out when `Cc1cccc(C)c1N1C(=O)c2ccccc2C1=O` was run?
Answer: > 100 µg/mL

Question: What about the “Amount of TNF-alpha” value (HL-60 [2]) of the same compound?
Answer: 161%

Question: What about the “Amount of TNF-alpha” value (HL-60 [3]) of the same compound?
Answer: 40%

Question: What does the source list for `CC(C)c1cccc(N2C(=O)c3ccccc3C2=O)c1`?
Answer: IC50 (WI-38 [1]): > 100 µg/mL; Amount of TNF-alpha (HL-60 [2]): 158%; Amount of TNF-alpha (HL-60 [3]): 105%

Question: With `CC[C@@H](c1ccccc1)N1C(=O)c2c(F)c(F)c(F)c(F)c2C1=O` as the compound, how does the “Amount of TNF-alpha” value (HL-60 [5]) read?
Answer: 235%

Question: What about the “Amount of TNF-alpha” value (HL-60 [6]) of the same compound?
Answer: 87%

Question: `C[C@H](c1cccc2ccccc12)N1C(=O)c2c(F)c(F)c(F)c(F)c2C1=O` was tested. Which “Amount of TNF-alpha” value (HL-60 [5]) did it give?
Answer: 100%

Question: And the IC50 (WI-38 [9])?
Answer: 2.8 µg/mL (≈ 7.5 µM)

Question: And the “Amount of TNF-alpha” value (HL-60 [6])?
Answer: 2%

Question: Which results are given for `CC(C)c1cccc(C(C)C)c1N1C(=O)c2cccc(N)c2C1=O`?
Answer: IC50 (WI-38 [10]): 8.1 µg/mL (≈ 25.1 µM); Amount of TNF-alpha (HL-60 [2]): 248%; Amount of TNF-alpha (HL-60 [3]): 21%

Question: Which results are given for `CC(C)c1cccc(C(C)C)c1N1C(=O)c2ccccc2C1=S`?
Answer: IC50 (WI-38 [11]): 30.8 µg/mL (≈ 95.2 µM); Amount of TNF-alpha (HL-60 [2]): 1252%; Amount of TNF-alpha (HL-60 [3]): 0%

Question: `CC(C)c1cccc(C(C)C)c1N1C(=O)c2ccccc2C1=O` was tested. Which IC50 (WI-38 [1]) did it give?
Answer: > 100 µg/mL

Question: What about the “Amount of TNF-alpha” value (HL-60 [2]) of the same compound?
Answer: 602%

Question: What about the “Amount of TNF-alpha” value (HL-60 [3]) of the same compound?
Answer: 21%

Question: `CC(C)c1cccc(C(C)C)c1N1C(=O)c2ccc(N)cc2C1=O` was tested. Which “Amount of TNF-alpha” value (HL-60 [2]) did it give?
Answer: 242%

Question: And the “Amount of TNF-alpha” value (HL-60 [3])?
Answer: 28%

Question: What about the IC50 (WI-38 [12]) of the same compound?
Answer: 17.4 µg/mL (≈ 54 µM)

Question: `CC(C)c1cccc(C(C)C)c1N1C(=O)Cc2ccccc2C1=O` was tested. Which IC50 (WI-38 [1]) did it give?
Answer: > 100 µg/mL

Question: What about the “Amount of TNF-alpha” value (HL-60 [2]) of the same compound?
Answer: 268%

Question: And the “Amount of TNF-alpha” value (HL-60 [3])?
Answer: 50%

Question: Which IC50 (WI-38 [1]) does the source give for `O=C1c2c(F)c(F)c(F)c(F)c2C(=O)N1[C@H]1CCc2ccccc21` here?
Answer: > 100 µg/mL

Question: And the “Amount of TNF-alpha” value (HL-60 [5])?
Answer: 392%

Question: And the “Amount of TNF-alpha” value (HL-60 [6])?
Answer: 98%

Question: Which results are given for `C[C@@H](C1CCCCC1)N1C(=O)c2c(F)c(F)c(F)c(F)c2C1=O`?
Answer: IC50 (WI-38 [1]): > 100 µg/mL; Amount of TNF-alpha (HL-60 [5]): 124%; Amount of TNF-alpha (HL-60 [6]): 65%

Question: What does the source list for `C[C@H](C1CCCCC1)N1C(=O)c2c(F)c(F)c(F)c(F)c2C1=O`?
Answer: IC50 (WI-38 [1]): > 100 µg/mL; Amount of TNF-alpha (HL-60 [5]): 98%; Amount of TNF-alpha (HL-60 [6]): 10%

Question: For `C[C@H](c1ccc([N+](=O)[O-])cc1)N1C(=O)c2c(F)c(F)c(F)c(F)c2C1=O`, which “Amount of TNF-alpha” value (HL-60 [5]) is on record?
Answer: 239%

Question: What about the “Amount of TNF-alpha” value (HL-60 [6]) of the same compound?
Answer: 27%

Question: What does the source list for `CC(C)c1ccccc1N1C(=O)c2ccccc2C1=O`?
Answer: IC50 (WI-38 [1]): > 100 µg/mL; Amount of TNF-alpha (HL-60 [2]): 158%; Amount of TNF-alpha (HL-60 [3]): 105%

Question: For `CC/N=C1\c2ccccc2C(=O)N1c1c(C(C)C)cccc1C(C)C`, which “Amount of TNF-alpha” value (HL-60 [2]) is on record?
Answer: 138%

Question: What about the “Amount of TNF-alpha” value (HL-60 [3]) of the same compound?
Answer: 75%

Question: With `C[C@@H](c1ccc(N)cc1)N1C(=O)c2c(F)c(F)c(F)c(F)c2C1=O` as the compound, how does the “Amount of TNF-alpha” value (HL-60 [5]) read?
Answer: 262%

Question: And the “Amount of TNF-alpha” value (HL-60 [6])?
Answer: 38%

Question: How did the IC50 (WI-38 [1]) turn out when `O=C1c2ccccc2C(=O)N1c1ccccc1` [N-PHENYL-PHTHALIMIDE] was run?
Answer: > 100 µg/mL

Question: What about the “Amount of TNF-alpha” value (HL-60 [2]) of the same compound?
Answer: 100%

Question: What about the “Amount of TNF-alpha” value (HL-60 [3]) of the same compound?
Answer: 61%

Question: `CC[C@H](c1ccccc1)N1C(=O)c2c(F)c(F)c(F)c(F)c2C1=O` was tested. Which “Amount of TNF-alpha” value (HL-60 [5]) did it give?
Answer: 111%

Question: What about the “Amount of TNF-alpha” value (HL-60 [6]) of the same compound?
Answer: 67%
